Converted amounts (≈) assume the structure as drawn.

The subject of one data set is Enterococcus faecalis. The data set is described as follows: Tested for minimum inhibitory concentration against Enterococcus faecalis ATCC 19433. It is filed as functional. In outline: (§1)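 Twofold broth microdilution in Mueller-Hinton broth, inoculum approximately 10^6 cfu/mL. Plates incubated 18 h at 37 °C. MIC taken as the lowest concentration preventing visible bacterial growth.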

Another data set relates to Pseudomonas aeruginosa. In words: Tested for minimum inhibitory concentration against Pseudomonas aeruginosa 32121. In kind it is functional. In outline: as §1
The subject of the next data set is Streptococcus pyogenes. In words: Tested for minimum inhibitory concentration against Streptococcus pyogenes G-36. In kind it is functional. In outline:
as §1

The subject of data set [1] is Staphylococcus epidermidis. In words: Tested for minimum inhibitory concentration against Staphylococcus epidermidis 56556. In kind it is functional. In outline: as §1
In data set [2] the test system is Staphylococcus aureus. The data set is described as follows: Tested for minimum inhibitory concentration against Staphylococcus aureus 209P. In kind it is functional. In outline:
as §1

The subject of data set [3] is Staphylococcus aureus. The data set is described as follows: Tested for minimum inhibitory concentration against Staphylococcus aureus Smith. It is filed as functional. In outline:
as §1

The test system of a further data set is Klebsiella pneumoniae. In words: Tested for minimum inhibitory concentration against Klebsiella pneumoniae. In kind it is functional. In outline:
as §1

Data set [4] has as its system Enterobacter cloacae. In words: (§2) Tested for minimum inhibitory concentration against Enterobacter cloacae 03400. In kind it is functional. In outline:
as §1

Data set [5] deals with Escherichia coli. The data set is described as follows: Tested for minimum inhibitory concentration against Escherichia coli NIHJ. In kind it is functional. In outline:
as §1

For the next data set, the system named is Proteus vulgaris. In words: Tested for minimum inhibitory concentration against Proteus vulgaris 08601. In kind it is functional. In outline:
as §1

The nature of data set [6]: Partition coefficient of the compound. It is filed as ADME. To be noted: CHCl3-0.1 M phosphate buffer (pH 7.4). In outline: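 Shake-flask distribution between CHCl3 and 0.1 M sodium phosphate buffer pH 7.4, each phase presaturated with the other. About 1–2 mg sample dissolved in the aqueous phase and its UV maximum absorbance recorded. Equal 10 mL volumes shaken 30 min at room temperature, then left 1 h to separate. Aqueous-layer UV maximum re-read. P' calculated as a ratio of the absorbance readings.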

In data set [7] the test system is Escherichia coli. In words: Tested for minimum inhibitory concentration against Escherichia coli KL-16. In kind it is functional. In outline:
as §1

Data set [8] addresses DNA gyrase (Escherichia coli) (UniProt P0AES6+P0AES4). In words: Dose required to inhibit DNA gyrase in Escherichia coli. In kind it is protein-complex assay.
The subject of data set [9] is Enterobacter cloacae. The description is as §2. In kind it is functional. The source holds these as a separate data set.
[10] abbreviates: Escherichia coli, read-out: MIC.
Setting [11] is: Proteus vulgaris, read-out: MIC.
Where [12] appears, read: Klebsiella pneumoniae, read-out: MIC.
Setting [13] is: Staphylococcus aureus, read-out: MIC.
Where [14] appears, read: Enterococcus faecalis, ATCC 19433, read-out: MIC.
Where [15] appears, read: Pseudomonas aeruginosa, read-out: MIC.
[16] abbreviates: Staphylococcus epidermidis, read-out: MIC.

With `C[C@H]1CN(c2c(F)cc3c(=O)c(C(=O)O)cn(C4CC4F)c3c2F)CCN1` (stereo in doubt; 32), the minimal inhibitory concentration (MIC) (as a rule, the lowest concentration found to suppress growth) with Enterococcus faecalis is 0.78 µg/mL (≈ 2.05 µM); against Pseudomonas aeruginosa, 0.1 µg/mL (≈ 0.262 µM); in the data set with Streptococcus pyogenes, 1.56 µg/mL (≈ 4.09 µM); in [1] it was 0.2 µg/mL (≈ 0.524 µM); against Staphylococcus aureus [2] it was 0.1 µg/mL (≈ 0.262 µM); in the data set on Staphylococcus aureus [3] it was “<=0.05 ug ml-1”. In addition, the MIC entry with Klebsiella pneumoniae is “<=0.05 ug ml-1”.

As to `C[C@H]1CN(c2c(F)cc3c(=O)c(C(=O)O)cn(C4CC4F)c3c2F)CCN1` (stereo in doubt; 33), the MIC in the data set with Enterobacter cloacae [4] was no more than 0.05 µg/mL; in the data set on Enterococcus faecalis it was 12.5 µg/mL (≈ 32.8 µM); in the data set on Escherichia coli [5] (setting [10]) it was no more than 0.05 µg/mL; in the data set with Pseudomonas aeruginosa it was 0.39 µg/mL (≈ 1.02 µM); with Proteus vulgaris (setting [11]), no more than 0.05 µg/mL; against Streptococcus pyogenes, 50 µg/mL (≈ 131 µM). Besides, the MIC in data set [1] turned out to be 3.13 µg/mL (≈ 8.21 µM); in the data set on Staphylococcus aureus [2] it was 1.56 µg/mL (≈ 4.09 µM); in the data set with Staphylococcus aureus [3], 0.78 µg/mL (≈ 2.05 µM); with Klebsiella pneumoniae (setting [12]), 0.1 µg/mL (≈ 0.262 µM).

As to `C[C@@H]1CN(c2c(F)cc3c(=O)c(C(=O)O)cn(C4CC4F)c3c2F)CCN1` (stereo in doubt; 34), the MIC against Enterobacter cloacae [4] is no more than 0.05 µg/mL; against Enterococcus faecalis it was 0.78 µg/mL (≈ 2.05 µM); in the data set with Escherichia coli [5] (setting [10]), no more than 0.05 µg/mL; against Pseudomonas aeruginosa it was 0.1 µg/mL (≈ 0.262 µM); against Proteus vulgaris, “<=0.05 ug ml-1”; in the data set on Streptococcus pyogenes it was 0.78 µg/mL (≈ 2.05 µM). Moreover, the MIC in data set [1] was 0.2 µg/mL (≈ 0.524 µM); against Staphylococcus aureus [2] it was 0.1 µg/mL (≈ 0.262 µM); against Staphylococcus aureus [3], no more than 0.05 µg/mL; in the data set with Klebsiella pneumoniae (setting [12]), 0.1 µg/mL (≈ 0.262 µM).

As for `C[C@@H]1CN(c2c(F)cc3c(=O)c(C(=O)O)cn(C4CC4F)c3c2F)CCN1` (stereo in doubt; 35), the MIC in the data set with Enterococcus faecalis came out at 12.5 µg/mL (≈ 32.8 µM); against Pseudomonas aeruginosa, 0.78 µg/mL (≈ 2.05 µM); with Proteus vulgaris it was 0.2 µg/mL (≈ 0.524 µM); with Streptococcus pyogenes, 50 µg/mL (≈ 131 µM); in [1], 3.13 µg/mL (≈ 8.21 µM); with Staphylococcus aureus [2] it was 1.56 µg/mL (≈ 4.09 µM). Further, the minimum inhibitory concentration (MIC) came out at 0.78 µg/mL (≈ 2.05 µM) in the data set on Staphylococcus aureus [3] (setting [13]) and 0.2 µg/mL (≈ 0.524 µM) against Klebsiella pneumoniae.

With `CN1CCN(c2nc3c(cc2F)c(=O)c(C(=O)O)cn3C2CC2F)CC1` (stereo in doubt; 36), the minimal inhibitory concentration (MIC) in the data set on Enterococcus faecalis was 1.56 µg/mL (≈ 4.28 µM); with Pseudomonas aeruginosa, 0.2 µg/mL (≈ 0.549 µM); with Proteus vulgaris, 0.2 µg/mL (≈ 0.549 µM); with Streptococcus pyogenes, 6.25 µg/mL (≈ 17.2 µM); in data set [1], 0.39 µg/mL (≈ 1.07 µM); against Staphylococcus aureus [2], 0.39 µg/mL (≈ 1.07 µM). In addition, the MIC against Staphylococcus aureus [3] and with Klebsiella pneumoniae was 0.2 µg/mL (≈ 0.549 µM) each time.

With `CN1CCN(c2nc3c(cc2F)c(=O)c(C(=O)O)cn3C2CC2F)CC1` (stereo in doubt; 37), the MIC with Enterobacter cloacae [4] was no more than 0.05 µg/mL; with Enterococcus faecalis, 25 µg/mL (≈ 68.6 µM); in the data set on Escherichia coli [5] (setting [10]), no more than 0.05 µg/mL; in the data set with Pseudomonas aeruginosa, 0.78 µg/mL (≈ 2.14 µM); in the data set with Proteus vulgaris (setting [11]) it was 0.2 µg/mL (≈ 0.549 µM); with Streptococcus pyogenes it was 25 µg/mL (≈ 68.6 µM). The minimal inhibitory concentration (MIC) in data set [1] was found to be 1.56 µg/mL (≈ 4.28 µM); against Staphylococcus aureus [2], 1.56 µg/mL (≈ 4.28 µM); in the data set on Staphylococcus aureus [3], 0.78 µg/mL (≈ 2.14 µM); in the data set with Klebsiella pneumoniae (setting [12]), 0.2 µg/mL (≈ 0.549 µM).

Consider `CN1CCN(c2cc3c(cc2F)c(=O)c(C(=O)O)cn3[C@@H]2C[C@@H]2F)CC1` (stereo in doubt; 38) [listing 1 of 2 here], for which, in data set [6], the “P'” value was 7.3. Also, the minimal inhibitory concentration (MIC) in the data set with Escherichia coli [7] was 0.025 µg/mL (≈ 0.0688 µM); against Pseudomonas aeruginosa, 0.1 µg/mL (≈ 0.275 µM); in data set [1], 0.2 µg/mL (≈ 0.55 µM); against Klebsiella pneumoniae, “<=0.05 ug ml-1”.

`CN1CCN(c2cc3c(cc2F)c(=O)c(C(=O)O)cn3[C@@H]2C[C@@H]2F)CC1` (stereo in doubt; 38) [listing 2 of 2 here] showed an ID50 in data set [8] of 0.18 µg/mL (≈ 0.495 µM).

For `CN1CCN(c2cc3c(cc2F)c(=O)c(C(=O)O)cn3[C@@H]2C[C@@H]2F)CC1` (stereo in doubt; 39) [listing 1 of 2 here], the “P'” value in [6] was 7. Besides, the MIC with Enterobacter cloacae [9] is no more than 0.05 µg/mL; in the data set on Enterococcus faecalis (setting [14]), 0.78 µg/mL (≈ 2.15 µM); in the data set with Escherichia coli [7] (setting [10]), 0.05 µg/mL (≈ 0.138 µM); in the data set on Escherichia coli [5], no more than 0.05 µg/mL; in the data set on Pseudomonas aeruginosa (setting [15]), 0.2 µg/mL (≈ 0.55 µM); with Proteus vulgaris (setting [11]), no more than 0.05 µg/mL. Besides, the MIC in the data set on Streptococcus pyogenes (Streptococcus pyogenes, read-out: MIC) was 1.56 µg/mL (≈ 4.29 µM); in [1] (setting [16]), 0.2 µg/mL (≈ 0.55 µM); in the data set with Staphylococcus aureus [2] (setting [13]), 0.1 µg/mL (≈ 0.275 µM); with Staphylococcus aureus [3] (setting [13]), no more than 0.05 µg/mL; in the data set on Klebsiella pneumoniae (setting [12]), 0.1 µg/mL (≈ 0.275 µM).

In turn, `CN1CCN(c2cc3c(cc2F)c(=O)c(C(=O)O)cn3[C@@H]2C[C@@H]2F)CC1` (stereo in doubt; 39) [listing 2 of 2 here] came in with an ID50 in [8] of 0.34 µg/mL (≈ 0.936 µM).

Regarding `O=C(O)c1cn(C2CC2)c2cc(N3CCNCC3)c(F)cc2c1=O` [CIPROFLOXACIN], in data set [8], the ID50 is 0.13 µg/mL (≈ 0.392 µM). The MIC was 0.78 µg/mL (≈ 2.35 µM) with Enterococcus faecalis (setting [14]); 0.025 µg/mL (≈ 0.0754 µM) in the data set with Escherichia coli [7] (setting [10]); no more than 0.05 µg/mL with Escherichia coli [5]; no more than 0.05 µg/mL in the data set with Pseudomonas aeruginosa (setting [15]); no more than 0.05 µg/mL in the data set on Proteus vulgaris (setting [11]); 0.2 µg/mL (≈ 0.604 µM) in data set [1] (setting [16]). For the same compound, the MIC in the data set on Staphylococcus aureus [2] (setting [13]) is 0.1 µg/mL (≈ 0.302 µM); in the data set on Staphylococcus aureus [3] (setting [13]), no more than 0.05 µg/mL; in the data set with Klebsiella pneumoniae (setting [12]) it was no more than 0.05 µg/mL.

These data come from ChEMBL document CHEMBL1127078, “Fluorocyclopropyl quinolones. 1. Synthesis and structure-activity relationships of 1-(2-fluorocyclopropyl)-3-pyridonecarboxylic acid antibacterial agents” (J Med Chem, 1993).
